In ChEMBL document CHEMBL1157145, “Cytotoxic activity of proflavine diureas: synthesis, antitumor, evaluation and DNA binding properties of 1',1''-(acridin-3,6-diyl)-3',3''-dialkyldiureas” (Bioorg Med Chem, 2008):
The source made the active and inactive calls. The rule behind the calls is not given here.

Assays:
HeLa [1] = assay: Antiproliferative activity against human HeLa cells assessed as increase of floating cells in total cell population at 64 uM after 48 hrs; format: functional
Method in brief: (§1)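 Cells seeded (8 · 10^5 per 60 mm dish), allowed to settle 24 h at 37 °C, 5% CO2, then treated with a single concentration for 24 or 48 h. Adherent and floating cells counted by Coulter counter. Total cell number given as % of untreated control; floating cells as % of total cell number.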

HCT-116 [2] = assay: Cell cycle arrest in human HCT116 cells assessed as accumulation at G0/G1 phase at 27 uM after 24 hrs; format: functional
Method in brief: (§2)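 Adherent plus floating cells (5 · 10^5) collected 24 or 48 h after treatment, fixed in cold 70% ethanol at −20 °C overnight, washed in PBS. RNase A (100 µg/mL) and propidium iodide (20 µg/mL) in Vindelov's solution, 30 min at RT. Flow cytometry with 488 nm excitation, emission 585 ± 21 nm; % cells per cycle phase from DNA content histograms.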

DNA [3] = assay: Binding affinity to calf thymus DNA at 5.5 uM by absorption titration; format: nucleic-acid assay; conditions: Bos taurus
Method in brief: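 Compound (5.5 µM) in 0.01 M Tris, pH 7.4, 25 °C. UV–vis spectra recorded over ctDNA 0–35 µM bp in 5 µM steps, corrected for dilution. ctDNA concentration from A260, expressed in base pairs.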

HCT-116 [4] = assay: Antiproliferative activity against human HCT116 cells assessed as decrease in total cell population at 27 uM after 48 hrs; format: functional; design: scale not given: the % may be the effect or the level left; method in brief: as §1
HCT-116 [5] = assay: Cell cycle arrest in human HCT116 cells assessed as accumulation at G2/M phase at 27 uM after 24 hrs; format: functional
Method in brief: (§3)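 Cells seeded at 8 · 10^5 per 60 mm dish, allowed to settle 24 h (37 °C, 5% CO2), then exposed to the drug for 24 or 48 h. Adherent plus floating cells (5 · 10^5) were fixed in cold 70% ethanol at −20 °C overnight, treated with RNase A (100 µg/mL) and stained with propidium iodide (20 µg/mL) in Vindelov's solution for 30 min at RT. Flow cytometry used 488 nm excitation, FL-2 at 585 ± 21 nm, and histograms were modelled for G0/G1, S and G2/M fractions.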

HeLa [6] = assay: Cell cycle arrest in human HeLa cells assessed as accumulation at S phase at 64 uM after 24 hrs; format: functional; method in brief: as §3
HeLa [7] = assay: Antiproliferative activity against human HeLa cells assessed as increase of floating cells in total cell population at 64 uM after 24 hrs; format: functional; method in brief: as §1
HeLa [8] = assay: Cell cycle arrest in human HeLa cells assessed as accumulation at S phase at 64 uM after 48 hrs; format: functional; method in brief: as §3
HCT-116 [9] = assay: Antiproliferative activity against human HCT116 cells assessed as decrease in total cell population at 27 uM after 24 hrs; format: functional; design: scale not given: the % may be the effect or the level left; method in brief: as §1
HCT-116 [10] = assay: Cell cycle arrest in human HCT116 cells assessed as accumulation at S phase at 27 uM after 24 hrs; format: functional; method in brief: as §3
HeLa [11] = assay: Cell cycle arrest in human HeLa cells assessed as accumulation at G0/G1 phase at 64 uM after 48 hrs; format: functional; method in brief: as §3
HCT-116 [12] = assay: Antiproliferative activity against human HCT116 cells assessed as increase of floating cells in total cell population at 27 uM after 24 hrs; format: functional; method in brief: as §1
HeLa [13] = assay: Antiproliferative activity against human HeLa cells assessed as decrease in total cell population at 64 uM after 24 hrs; format: functional; design: scale not given: the % may be the effect or the level left; method in brief: as §1
HCT-116 [14] = assay: Induction of apoptosis in human HCT116 cells at 27 uM after 24 hrs; format: functional
Method in brief: (§4)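 After 24 or 48 h of drug exposure, all cells were collected, combining trypsinised adherent cells with floating cells from the medium. Cells (1 × 10^6) were fixed in cold 70% ethanol overnight at −20 °C and stained with DAPI (10 µg/mL) for 30 min in the dark at RT. Under fluorescence microscopy, 300 cells per sample were scored, with condensed or fragmented nuclei counted as apoptotic.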

DNA [15] = assay: Binding affinity to calf thymus DNA at 50 uM by circular dichroism spectrophotometric titration; format: nucleic-acid assay; conditions: Bos taurus
HCT-116 [16] = assay: Cell cycle arrest in human HCT116 cells assessed as accumulation at G0/G1 phase at 27 uM after 48 hrs; format: functional; method in brief: as §2
HeLa [17] = assay: Cell cycle arrest in human HeLa cells assessed as accumulation at G2/M phase at 64 uM after 24 hrs; format: functional; method in brief: as §3
HeLa [18] = assay: Cell cycle arrest in human HeLa cells assessed as accumulation at G0/G1 phase at 64 uM after 24 hrs; format: functional; method in brief: as §3
HCT-116 [19] = assay: Cell cycle arrest in human HCT116 cells assessed as accumulation at S phase at 27 uM after 48 hrs; format: functional; method in brief: as §3
HeLa [20] = assay: Cytotoxicity against human HeLa cells after 72 hrs by MTT assay; format: functional, cell-based
DNA [21] = assay: Binding affinity to calf thymus DNA at 4 uM by fluorescence spectrophotometric titration; format: nucleic-acid assay; conditions: Bos taurus
Method in brief: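 ctDNA sonicated in TE buffer, concentration taken from A260 and given in base pairs. Compound (4 µM) in 0.01 M Tris, pH 7.4, 25 °C titrated with ctDNA (0–55 µM bp) until spectra stopped changing. Excitation 424 nm, slit widths 10 nm; binding constant derived from the change in emission.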

HCT-116 [22] = assay: Antiproliferative activity against human HCT116 cells assessed as increase of floating cells in total cell population at 27 uM after 48 hrs; format: functional; method in brief: as §1
HeLa [23] = assay: Cell cycle arrest in human HeLa cells assessed as accumulation at G2/M phase at 64 uM after 48 hrs; format: functional; method in brief: as §3
HCT-116 [24] = assay: Cytotoxicity against human HCT116 cells after 48 hrs by MTT assay; format: functional, cell-based; conditions: HCT-116, 48 h
HeLa [25] = assay: Induction of apoptosis in human HeLa cells at 64 uM after 24 hrs; format: functional; method in brief: as §4
HeLa [26] = assay: Cytotoxicity against human HeLa cells after 48 hrs by MTT assay; format: functional, cell-based
HCT-116 [27] = assay: Cytotoxicity against human HCT116 cells after 72 hrs by MTT assay; format: functional, cell-based
HeLa [28] = assay: Antiproliferative activity against human HeLa cells assessed as decrease in total cell population at 64 uM after 48 hrs; format: functional; design: scale not given: the % may be the effect or the level left; method in brief: as §1
HeLa [29] = assay: Induction of apoptosis in human HeLa cells at 64 uM after 48 hrs; format: functional; method in brief: as §4
HCT-116 [30] = assay: Cell cycle arrest in human HCT116 cells assessed as accumulation at G2/M phase at 27 uM after 48 hrs; format: functional; method in brief: as §3
HCT-116 [31] = assay: Induction of apoptosis in human HCT116 cells at 27 uM after 48 hrs; format: functional; method in brief: as §4

CCNC(=O)Nc1ccc2cc3ccc(NC(=O)NCC)cc3nc2c1.Cl
Activity (HeLa [1]): 4.63% | Activity (HCT-116 [2]): 47.44% | Activity (DNA [3]): Active | Activity (HCT-116 [4]): 75.37% | Activity (HCT-116 [5]): 18.5% | Activity (HeLa [6]): 23.73% | Activity (HeLa [7]): 3.58% | Activity (HeLa [8]): 19.5% | Activity (HCT-116 [9]): 79.4% | Activity (HCT-116 [10]): 34.06% | Activity (HeLa [11]): 71.26% | Activity (HCT-116 [12]): 6.2% | Activity (HeLa [13]): 95.15% | Activity (HCT-116 [14]): 3.22% | Activity (DNA [15]): Active | Activity (HCT-116 [16]): 53.7% | Activity (HeLa [17]): 12.75% | Activity (HeLa [18]): 63.51% | Activity (HCT-116 [19]): 31.45% | IC50 (HeLa [20]): 60 µM | K (DNA [21]): 4.2 ×10⁵ /M | Activity (HCT-116 [22]): 5.68% | Activity (HeLa [23]): 9.23% | IC50 (HCT-116 [24]): 27.6 µM | Activity (HeLa [25]): 1.33% | IC50 (HeLa [26]): 63.9 µM | IC50 (HCT-116 [27]; Homo sapiens, HCT-116, 72 h): 34.7 µM | Activity (HeLa [28]): 93.61% | Activity (HeLa [29]): 0.89% | Activity (HCT-116 [30]): 14.85% | Activity (HCT-116 [31]): 3.44%

Nc1ccc2cc3ccc(N)cc3nc2c1
K (DNA [21]): 7.95 ×10⁵ /M

CC(C)C1=Cc2ccc3c(c2C(=O)C1=O)CCCC3(C)C [MILTIRONE]
Activity (HCT-116 [27]): 12.39 µM
